High-throughput results (PubChem)
aDG glyco up = increases alpha dystroglycan glycosylation; Pro5-aDG cells, alpha-DG glycosylation AlphaScreen (IIH6); 0% Pro5, 100% B10-LARGE cell signal; activation, % at 10 µM; actives 0.22% (n = 360,000); AID 624168;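 active means activation of at least 8% versus controls, or a plate z-score of at least 8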;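 further: Pro5 are CHO cells carrying HIG-tagged alpha-DG that lacks glycosylation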
UCH37 inh = human UCH37 deubiquitinating enzyme inhibition; actives 0.33% (n = 330,000); AID 588478; purified proteasome/UCH37, Ub-AMC cleavage fluorescence; inhibition, % (test concentration not listed);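 active means mean inhibition over replicate wells above about 20%, limit read from the data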
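Material: human UCH37 enzyme supplied as purified proteasome complex / Amount: 0.15 nM proteasome as dispensed / Buffer or medium: pH 7.4 Tris-HCl (50 mM) with ovalbumin, ATP-MgCl2, DTT / Times: preincubation 30 min, reaction 25 min, room temperature / Technique: AMC fluorescence from Ub-AMC cleavage, excitation 355 nm, emission 460 nm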
PfGluPho inh = PfG6PD (Plasmodium falciparum) enzyme inhibition; PfGluPho enzyme, NADPH resazurin-diaphorase fluorescence; inhibition, % at 20 µM; actives 0.78% (n = 350,000); AID 504690;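 active means inhibition reaching at least a set limit at 20 µM in the primary screen, cut at about 59% in these data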
B2AR ag = human beta-2 adrenergic receptor agonism by FAP; actives 0.43% (n = 340,000); response, % (no concentration beside the values); Am2.2-beta2AR cells, FAP receptor internalization, flow cytometry;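 active means response above a set limit, near 3 SD of response in nonfluorescent compounds, cut at about 42% in these data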
H9c2 protect = protects H9c2 cardiomyocytes from peroxide injury. H2O2 injury protection, ATPLite, 2 h. protection from H2O2 cell death, % at 20 µM. actives 0.63% (n = 360,000);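 active means compounds giving at least 50% protection of heart cells from peroxide-induced death in the single-dose screen, raw or plate-pattern-corrected value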
HKDC1 inhibitor = blocks human hexokinase HKDC1 activity | inhibition, % at 20 µM | Q2TB90 | recombinant HKDC1, G6PDH/diaphorase resazurin coupled fluorescence | actives 0.16% (n = 340,000);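 active means inhibition above about 35% when tested at 20 µM, limit read from the data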
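Test system: Recombinant HKDC1 (HK5) hexokinase enzyme, produced in-house | Input: HKDC1 at 5 µg/mL | Buffer or medium: Tris pH 8.0 buffer with MgCl2, Tween-20, BSA, BME | Schedule: 90 min reaction incubation at room temperature, dark | Technique: Resazurin-to-resorufin fluorescence via G6PDH and diaphorase coupling, 525/613 nm | Controls: DMSO wells with and without enzyme mix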
aDG glyco conf = confirmation of alpha dystroglycan glycosylation activators | shares compounds with aDG glyco up | Pro5-aDG cells, alpha-DG glycosylation, IIH6 AlphaLISA; scaled to LARGE-overexpressing B10 cells as 100% | activation, % at 10 µM (by protocol) | actives 17% (n = 600) | AID 651671;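 active means activation of at least 7% in one or more replicates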;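 further: cells exposed to compound for two days before detection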
Of the large screens only hits and unclear results are named; the others gave an inactive call (follow-up assays come after a bar, where shown); ! = repeats disagree. Sampled rows, rich in hits. Any-hit rate of the full collection: about 2.1%.

COc1cccc(S(=O)(=O)NCc2ccc(C(=O)Nc3cccc(Cl)c3)cc2)c1	aDG glyco up 4.7 | aDG glyco conf inactive
Cc1cccc(Nc2nc(N)nc(CN3CCN(c4ccc(F)cc4)CC3)n2)c1	aDG glyco up 12 | aDG glyco conf inactive
CN(C)S(=O)(=O)c1cccc(NC(=O)c2ccc(COc3ccccc3)cc2)c1	aDG glyco up 3.1 | aDG glyco conf inactive
CCOC(=O)N/N=C\c1ccc([N+](=O)[O-])s1	aDG glyco up 6.5 (no result: UCH37 inh) | aDG glyco conf 4.7
C/C(=N\Nc1ncc(Cl)cc1Cl)c1ccc2c(c1)OCO2	aDG glyco up 13 (no result: UCH37 inh) | aDG glyco conf inactive
CCCCC(=O)Nc1ccc(NC(=O)c2ccc([N+](=O)[O-])cc2Cl)cc1OC	aDG glyco up 12 | aDG glyco conf inactive
O=C(Nc1ccccc1N1CCOCC1)c1cc(-c2ccncc2)nc2ccccc12	none
Cc1ncc(CO)c2c1Oc1nc(-c3ccccc3)nc(SCC(=O)N3CCOCC3)c1C2	none
CCn1c(NCc2ccco2)nc2c1c(=O)n(C)c(=O)n2C	aDG glyco up 6.3 | aDG glyco conf inactive
Cc1nn(C)cc1C=NNC(=O)C(C)(C)Oc1ccc(Cl)cc1	none (no result: aDG glyco up, PfGluPho inh, B2AR ag, H9c2 protect, HKDC1 inhibitor)
CCC(C)Sc1nc2c(cnn2-c2ccccc2)c(=O)[nH]1 (stereo not drawn)	aDG glyco up 7.7 | aDG glyco conf inactive
Cc1cc(C)cc(SCc2noc(C(=O)NCCN(C)C)c2C(=O)NCCN(C)C)c1	aDG glyco up 7.2 | aDG glyco conf inactive
CCN1CCc2c(sc(NC(=O)c3ccc(S(=O)(=O)N4CCCCCC4)cc3)c2C(=O)NC)C1	aDG glyco up 26 | aDG glyco conf inactive
COc1ccc(C(C(=O)NCC2CCCO2)N(Cc2ccccc2)C(=O)c2snc(C(N)=O)c2N)cc1OC (stereo not drawn)	none (no result: UCH37 inh)
CCc1c(C(=O)N/N=C/c2ccc(OCc3ccc(F)cc3)c(OC)c2)nnn1-c1nonc1N	aDG glyco up 3.5 (no result: UCH37 inh) | aDG glyco conf inactive
CCN1CCc2c(sc(NC(=O)c3ccc(S(=O)(=O)N4CCOCC4)cc3)c2C(N)=O)C1	aDG glyco up 88 | aDG glyco conf inactive
O=C(NCCS(=O)(=O)NCC1CCCO1)c1ccccc1 (stereo not drawn)	aDG glyco up 5.2 | aDG glyco conf inactive
Cc1cc(-c2nn(-c3ccccc3)cc2/C=C2\SC(N)=NC2=O)ccc1OC(C)C	aDG glyco up 6.0 | aDG glyco conf inactive
Cn1c(SCC(=O)Nc2ccc(NC(=O)c3cccc(F)c3)cc2)nnc1-c1ccncc1	aDG glyco up 1.8 | aDG glyco conf inactive
CCC1CCCCN1S(=O)(=O)c1ccc(NC(=O)c2cccnc2)cc1 (stereo not drawn)	none
NC(=NOC(=O)c1ccc(Br)cc1)c1cccc([N+](=O)[O-])c1	none (no result: aDG glyco up, PfGluPho inh, B2AR ag, H9c2 protect, HKDC1 inhibitor)
Cc1ccn2c(NC3CCCCC3)c(-c3cccc(SC4CCCCC4)c3)nc2c1	aDG glyco up 5.7! (no result: UCH37 inh) | aDG glyco conf inactive
O=C(c1ccc2nc(-c3ccco3)c(-c3ccco3)nc2c1)N1CCN(c2ccccc2)CC1	none
C#CCOCCOCCOCCNc1nc(N2CCN(C(=O)CCCCCCCCCCNC(=O)[C@H](CCCCN)n3cc(CCO)nn3)CC2)nc(N2CCN(C(=O)CCCCCCCCCCNC(=O)[C@H](CCCCN)n3cc(CCCC(=O)O)nn3)CC2)n1	none
O=C(c1ccc([N+](=O)[O-])o1)N1CCN(c2nc3c(Cl)cccc3s2)CC1	none
COCCN=c1scc(-c2cc(OC)ccc2OC)n1N=Cc1c[nH]c2ccccc12	none (no result: aDG glyco up, PfGluPho inh, B2AR ag, H9c2 protect, HKDC1 inhibitor)
O=C(NC(=S)NC1CCS(=O)(=O)C1)c1ccccc1 (stereo not drawn)	none
C[C@H](CO)N1C[C@H](C)[C@@H](CN(C)C(=O)Nc2ccc3c(c2)OCO3)Oc2ccc(NS(=O)(=O)c3cn(C)cn3)cc2C1=O	aDG glyco up 6.4 | aDG glyco conf inactive
COc1cc(-c2cc(C(=O)NCc3ccc(S(N)(=O)=O)cc3)c3ccccc3n2)cc(OC)c1OC	none
O=C(CNC(=O)c1ccccc1)N/N=C/c1ccc([N+](=O)[O-])s1	aDG glyco up 12 (no result: UCH37 inh) | aDG glyco conf 5.5
O=C(O)c1cc(NN=Cc2ccc3c(c2)OCCO3)ccc1Cl	none (no result: aDG glyco up, PfGluPho inh, B2AR ag, H9c2 protect, HKDC1 inhibitor)
CC(=NNC(=O)c1ccc(Cl)cc1)c1cccs1	none (no result: aDG glyco up, PfGluPho inh, B2AR ag, H9c2 protect, HKDC1 inhibitor)
COc1cc(/C=C/C(=O)Nc2nc3ccc(S(=O)(=O)NC(C)C)cc3s2)cc(OC)c1OC	aDG glyco up 8.2 | aDG glyco conf 6.1
Cc1ccc(NC(=O)CSc2nc3c(c(=O)[nH]2)CCC3)c(C)c1	aDG glyco up 7.4 | aDG glyco conf inactive
O=C(Nc1ccc(Cl)cc1)N1CCCN(Cc2ccc(F)cc2)C1	aDG glyco up 7.8 | aDG glyco conf inactive
O=C(COC(=O)c1ccc(S(=O)(=O)N2CCOCC2)cc1)Nc1nc(-c2ccccc2)cs1	aDG glyco up 6.2 | aDG glyco conf inactive
O=C(c1ccc([N+](=O)[O-])o1)N1CCN(c2nc3ccc(F)cc3s2)CC1	aDG glyco up 5.1 | aDG glyco conf inactive
Cc1cc(C)cc(N(CCC#N)C(=O)COC(=O)CN2C(=O)NC(C)(C)C2=O)c1	none
Cc1ccc(C(=O)NN=Cc2ccc([N+](=O)[O-])s2)cc1	none (no result: aDG glyco up, PfGluPho inh, B2AR ag, H9c2 protect, HKDC1 inhibitor)
Cc1cccc(NC(=S)N(CCCN2CCCC2)Cc2cccn2Cc2ccc(Cl)cc2)c1	aDG glyco up 2.8 | aDG glyco conf 11
COc1ccc(C=NNC(=O)c2ccc(Br)o2)cc1Cn1cc([N+](=O)[O-])cn1	none (no result: aDG glyco up, PfGluPho inh, B2AR ag, H9c2 protect, HKDC1 inhibitor)
O=C(CCc1nc2ccccc2c(=O)[nH]1)OCc1ccccc1F	none
CN(C(=O)CSc1ncnc2ccccc12)C1CCS(=O)(=O)C1 (stereo not drawn)	aDG glyco up 4.5 | aDG glyco conf inactive
Cc1cccc(Nc2nc(-c3c(C)nc4ccccn34)cs2)c1	aDG glyco up 4.4 | aDG glyco conf inactive
Brc1ccc(-c2csc(NN=Cc3ccco3)n2)cc1	none (no result: aDG glyco up, PfGluPho inh, B2AR ag, H9c2 protect, HKDC1 inhibitor)
CCOC(=O)C1CCCN(C(=O)Cn2nc(C)c3c(C)n(-c4ccccc4)nc3c2=O)C1 (stereo not drawn)	aDG glyco up 9.8 | aDG glyco conf inactive
O=[N+]([O-])c1ccc(Cl)c(C=NN2CCN(Cc3ccccc3)CC2)c1	none (no result: aDG glyco up, PfGluPho inh, B2AR ag, H9c2 protect, HKDC1 inhibitor)
CCCCN(C(=O)CCNC(=O)NC12CC3CC(CC(C3)C1)C2)c1c(N)n(CCC)c(=O)[nH]c1=O	aDG glyco up 5.1 | aDG glyco conf inactive
